In the library only some 2.3% were active in any assay of this set; here they are far more common.
ADAM17 inh: inhibitors of human ADAM17. inhibition, % at 6.95 µM. hit rate 0.83% among 370,000. P78536. AID 720648. recombinant ADAM17, EDANS/DABCYL FRET peptide cleavage;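 active means inhibition above the mean of compounds lying between control limits plus 3 SD, set per campaign, cut at about 8.5% in these data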;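 further: 0% = DMSO-only wells as the low control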
Target sequence (P78536 215-824 limits assumed): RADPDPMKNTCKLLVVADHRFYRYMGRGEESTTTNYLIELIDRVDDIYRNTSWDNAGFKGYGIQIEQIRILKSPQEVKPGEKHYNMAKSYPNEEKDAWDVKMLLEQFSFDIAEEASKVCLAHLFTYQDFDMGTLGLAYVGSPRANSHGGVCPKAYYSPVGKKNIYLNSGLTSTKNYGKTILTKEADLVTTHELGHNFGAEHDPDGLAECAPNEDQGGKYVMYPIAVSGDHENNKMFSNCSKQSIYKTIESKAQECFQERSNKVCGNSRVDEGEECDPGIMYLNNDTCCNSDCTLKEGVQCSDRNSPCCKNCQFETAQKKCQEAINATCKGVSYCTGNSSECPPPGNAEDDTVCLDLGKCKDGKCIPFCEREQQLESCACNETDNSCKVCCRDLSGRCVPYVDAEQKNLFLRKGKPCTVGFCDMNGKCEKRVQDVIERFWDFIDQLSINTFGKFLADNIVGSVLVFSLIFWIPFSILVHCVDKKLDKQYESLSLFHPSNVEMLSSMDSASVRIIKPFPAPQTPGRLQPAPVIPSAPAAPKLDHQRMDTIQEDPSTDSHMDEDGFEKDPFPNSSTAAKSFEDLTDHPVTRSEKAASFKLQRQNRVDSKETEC
Tb MetRS inh: Trypanosoma brucei MetRS inhibition; purified T. brucei MetRS, ATP depletion, Kinase-Glo luminescence; hit rate 0.4% among 360,000; inhibition, % at 11.9 µM;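 active means inhibition above a per-plate cutoff of the control wells' mean inhibition plus 3 SD, cut at about 5.5% in these data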;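 further: 0% = DMSO wells median and 100% = median of wells with control inhibitor compound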
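technique = Kinase-Glo luminescence, ATP depletion format | system = purified MetRS (methionyl-tRNA synthetase) enzyme from Trypanosoma brucei | timing = 15 min preincubation, 2 h reaction, all 25 °C | evaluation = percent inhibition versus plate control medians | dosing = single dose, 11.9 µM final nominal, 0.9% final DMSO | also added = substrates ATP, L-methionine and bulk Escherichia coli tRNA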
PLC-beta3 inh: blocks human PLC-beta3 enzyme activity; Q01970; Purified PLC-beta3, fluorogenic substrate, fluorescence; inhibition, % at 12.2 µM; hit rate 0.18% among 370,000; AID 720704;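 further: 0% = median of compound wells on plate and 100% = full blocker control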
ADAM10 inh: ADAM10 inhibition, QFRET primary screen. recombinant ADAM10, EDANS/DABCYL FRET peptide cleavage, 3 h. AID 720582. hit rate 0.62% among 370,000. inhibition, % at 7 µM. O14672;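 active means inhibition above a per-campaign cutoff equal to the mean of compounds falling between control-based bounds plus 3 SD, cut at about 20% in these data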;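 further: 0% = DMSO wells while the 100% control is not disclosed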
PLCg1 inh: inhibitors of human phospholipase C gamma1 | P19174 | purified PLC-gamma1, fluorogenic substrate, fluorescence | inhibition, % at 12.2 µM | hit rate 0.84% among 370,000 | AID 720700; in the data active means inhibition above about 9.5%
PLCg1 ctr: counter-screen for PLC-beta3 inhibitors: inhibitors of human PLC-gamma1; shares compounds with PLCg1 inh; purified PLC-gamma1, fluorogenic substrate, fluorescence; inhibition, % at 12.3 µM; hit rate 3.1% among 3,300; AID 743258; in the data active means inhibition above about 9.5%
PLCb3 confirm: confirmation of human PLC-beta3 inhibitors; shares compounds with PLCg1 inh; purified PLC-beta3, fluorogenic substrate fluorescence; inhibition, % at 12.3 µM; hit rate 1% among 3,300
* marks the source's active call; other numbers are inactive results; . = no result given. Unless noted, no stated cut-off is given here; in the data, active means inhibition above about 11%; inactive means the rest.

SMILES	ADAM17 inh	Tb MetRS inh	PLC-beta3 inh	ADAM10 inh	PLCg1 inh	PLCg1 ctr	PLCb3 confirm
COc1cccc(OC)c1C(=O)Nc1ccc2c(c1)OCCO2	-0.7	0.6	4.0	0.1	4.2	.	.
O=c1nc(N2CCCC2)nc(N2CCCC2)[nH]1	-4.8	-0.1	-5.4	2.6	-1.2	.	.
N#CC1=C(N)Oc2cc(N)ccc2C1c1ccc(F)cc1F (stereo unspecified)	-98.2	-0.6	-412.2	-215.0	-336.8	.	.
CCCCCNC(=O)[C@@H]1CSC2c3ccccc3C(=O)N21 (stereo partly specified)	6.8	-1.9	8.2	6.2	13.3*	-1.2	0.2
CC1(C(=O)NCC2CCCCC2)CCN1CCc1ccccc1 (stereo unspecified)	-2.5	0.1	1.1	-6.3	1.3	.	.
CC(NC(=O)Cn1nc(-c2ccccc2)c2ccccc2c1=O)c1ccccc1 (stereo unspecified)	-0.8	-0.6	4.2	-2.0	0.9	.	.
COc1cc(/C=N/NC(=O)c2cccnc2)ccc1OCC(=O)Nc1c(C)cc(C)cc1C	-1.5	-0.4	9.3	1.6	10.2*	-49.6	-49.5
CCc1cc(C(=O)N2CCCC(CO)(Cc3ccc(F)cc3)C2)n(C)n1 (stereo unspecified)	2.0	0.7	-0.6	-0.8	0.6	.	.
COc1ccc(-c2cc(C3CCNCC3)[nH]n2)cc1	7.6	0.1	-1.1	1.4	16.4*	8.3	1.3
COc1ccc(NC(=O)C2Cc3c(-c4cccc(C(N)=O)c4)ccnc3O2)cc1 (stereo unspecified)	-2.8	1.0	2.2	2.1	2.6	.	.
CN(C(=O)CCS(=O)(=O)c1ccc2c(c1)oc(=O)n2C)C1CCCCC1	1.8	-0.5	-3.9	-1.1	13.6*	-6.2	-0.6
O=C(CSc1nnc(-c2ccccc2Br)o1)Nc1nncs1	4.8	-0.1	10.9*	2.3	4.4	0.6	-0.7
O=C(COC(=O)CC1c2ccccc2CCN1S(=O)(=O)c1ccc(F)cc1)Nc1ccccc1 (stereo unspecified)	5.5	0.8	1.3	11.2	4.8	.	.
COC(=O)[C@]12C[C@H](CC(=O)NCc3ccc(C)o3)C(=O)N(CCc3ccc(OC)c(OC)c3)C1=C[C@H](C1CCCC1)O[C@@H]2C	5.8	.	4.0	4.4	1.6	.	.
Cc1ccc(S(=O)(=O)N2CCOCC2)cc1NC(=O)CNCC1CCCCC1	-3.7	-0.8	5.4	5.1	10.3*	-4.9	-1.4
COc1ccc([N+](=O)[O-])cc1NC(=O)C(C)OC(=O)CSC(C)C(=O)Nc1cc(C)on1 (stereo unspecified)	4.1	0.1	3.7	3.1	10.4*	-1.6	0.3
Cc1ccc(SCc2ccc(C(=O)Nc3cc([N+](=O)[O-])ccc3C)cc2)cc1	8.6	-0.1	5.9	9.1	11.6*	-1.7	-1.3
COC(=O)[C@H]1C[C@@]2(n3ccc4ccccc43)c3ccccc3N(S(=O)(=O)c3ccccc3)[C@H]2N1	5.3	.	1.6	10.1	1.1	.	.
C[C@@H]1CCN(C2CC2)S(=O)(=O)c2ccc(N3CC[C@@H](O)C3)cc2O1	-3.9	.	0.6	-10.1	-2.3	.	.
OCC1OC(c2ccccc2)OC2COC(c3ccccc3)OC12 (stereo unspecified)	-1.2	0.0	3.9	-10.0	-2.8	.	.
CC(=O)NS(=O)(=O)c1ccc(N=NN2CCOCC2)cc1	4.7	0.0	11.5*	14.4	9.8*	-2.4	-0.4
CCO[C@H]1OC(C(=O)NCc2nc3ccccc3[nH]2)=C[C@@H](c2ccccc2)[C@@H]1CCCO	-1.9	0.9	0.0	-2.6	0.0	.	.
CCCCNC(=O)C[C@H]1C[C@@]2(C(=O)OC)C(=C[C@H](C(C)C)O[C@@H]2C2CC2)N(Cc2cccc3ccccc23)C1=O	7.5	.	1.7	11.2	3.0	.	.
COc1ccc(CN2CCN(c3cccc(C)c3C)CC2)cc1OC	-1.9	-0.1	1.1	8.2	0.1	.	.
COc1ccccc1CNC(=O)COC(=O)Cn1cnc2c1c(=O)n(C)c(=O)n2C	1.9	-0.1	11.0*	-2.5	3.8	-3.2	0.4
SMILES	ADAM17 inh	Tb MetRS inh	PLC-beta3 inh	ADAM10 inh	PLCg1 inh	PLCg1 ctr	PLCb3 confirm
O=[N+]([O-])c1ccccc1C(O)Cc1ccccn1 (stereo unspecified)	-0.8	-0.2	-1.7	-5.5	-1.7	.	.
CC(C)c1ccc(NC(=O)C(c2ccc3c(c2)OCO3)N2CCCCC2)cc1 (stereo unspecified)	1.2	-0.1	-2.5	-5.8	5.1	.	.
COC(=O)Cc1ccc(NC(=S)N2CCN(CCO)CC2)cc1	0.7	-0.9	4.2	8.3	7.3	.	.
Cn1c(=O)cc(C(=O)N/N=C/c2ccc(F)cc2)[nH]c1=O	-6.2	0.7	-6.0	-5.4	9.6*	-5.2	-7.8
COc1ccc(-c2nnc(SCC(=O)NN=C(C)c3cccc4ccccc34)n2-c2ccccc2)cc1	1.6	.	3.6	7.2	2.3	.	.
COc1cc(OC)cc(C(=O)NC2CCN(Cc3nnnn3Cc3cccs3)CC2)c1	1.8	0.2	5.1	-4.2	11.5*	0.8	-0.8
O=[N+]([O-])c1ccccc1Nc1ccccc1[N+](=O)[O-]	-4.3	-0.2	3.6	1.7	10.1*	2.1	2.4
COC(=O)c1ccccc1NC(=O)CCNC(=O)Cn1cnc2ccccc2c1=O	0.5	-0.6	-0.3	0.5	-1.5	.	.
Cc1csc(C(C)N(C)C(=O)c2ccc(OC3CCN(Cc4ccccn4)CC3)cc2)n1 (stereo unspecified)	5.2	-0.1	-6.2	-0.2	1.3	.	.
CN(C)c1ccc(NS(=O)(=O)c2cc(Cl)ccc2Cl)cc1	4.7	-0.6	-0.2	7.6	-1.5	.	.
CN1C=CC(=C[N+](=O)[O-])N(C)C1=O	6.7	-0.4	6.3	4.6	11.5*	-3.2	-3.0
COC(=O)CNC(=O)c1cn(-c2ccc(C)c(C)c2)c(=O)c2ccccc12	-5.4	-0.9	-6.5	-3.9	-2.8	.	.
COc1cc(C(=O)NCC2(N(C)C)CCCCC2)ccc1OCc1ccccc1	2.9	-0.6	7.1	2.7	13.0*	-0.3	2.6
c1ccc(N/N=C(\Cc2nc3ccccc3[nH]2)c2ccccc2)cc1	-4.6	3.1	-82.6	-15.6	-72.2	.	.
Cc1nc([N+](=O)[O-])c(Br)n1CC(=O)c1ccc(Cl)cc1	-1.4	-0.7	0.7	2.5	9.7*	2.0	0.4
CC(C)(C)OC(=O)C[C@H]1C/C=C\C[C@@H](CC(=O)N(CCO)Cc2ccccc2)C(=O)N2CCC[C@@H]2COC1=O	8.5	-0.4	10.7*	6.6	0.1	-5.4	-2.3
CC(C)(C)OC(=O)N1CCC(C(=O)Nc2cccc(C(=O)NCCCc3ccccc3)c2)CC1	-1.1	0.3	-1.0	-7.1	0.7	.	.
Cc1cccc(CSc2nnc(-c3cnccn3)n2C)c1	5.7	-0.5	2.2	14.5	12.1*	-0.1	0.4
CC(C)NC(=O)c1ccccc1-c1ccccc1	-3.5	-1.6	-0.3	-8.3	-0.9	.	.
